Experimental data taken from ChEMBL document CHEMBL1124749, “Analogues of 1,5-bis(4-amidinophenoxy)pentane (pentamidine) in the treatment of experimental Pneumocystis carinii pneumonia” (J Med Chem, 1990).
“And” between values parts separate entries of the source, which are not always exact repeats. Equal entries are not always repeated.

What was measured:
Calf thymus DNA = test: DNA binding affinity at low ionic strength as change in midpoint; assay type: nucleic-acid assay; settings: Bos taurus
Serine protease 1 [1] = biological target: T1, Serine protease 1 (Homo sapiens, UniProt P07477); test: Inhibition of trypsin by amidase assay.
T1 sequence (P07477 whole entry): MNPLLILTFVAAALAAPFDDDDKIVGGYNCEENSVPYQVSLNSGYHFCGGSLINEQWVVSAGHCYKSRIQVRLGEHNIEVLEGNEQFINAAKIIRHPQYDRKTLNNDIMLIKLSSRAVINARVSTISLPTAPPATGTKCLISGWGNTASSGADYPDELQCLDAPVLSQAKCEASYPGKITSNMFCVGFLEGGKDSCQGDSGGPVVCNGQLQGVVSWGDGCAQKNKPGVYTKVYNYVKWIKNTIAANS

Pneumocystis carinii [2] = test: (§1) Ability to reduce the severity of PCP in immunosuppressed rats after (iv) administration of 10 mg/kg/day; assay type: functional
In short: (§2)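 Male Sprague-Dawley rats (150–200 g, barrier raised) were given corticosteroids to induce PCP. From week 6, groups of eight or more received the compound by single daily iv injection in 0.4 mL saline for 14 days, generally at 10 mg/kg. Rats were killed at the end of week 8. GMS-stained lung sections were scored from 0.5 to 4 (4 = >50% involvement), with saline and pentamidine control groups.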

Pneumocystis carinii [3] = test: as §1; assay type: functional; in short: as §2; remark: listed apart in the source
Pneumocystis carinii [4] = test: Ability to reduce the severity of PCP in immunosuppressed rats after (i.v.) administration of 10 mg/kg/day; assay type: functional; settings: route intravenous; in short: as §2
[5] = Cytotoxicity in […], spleen and kidneys for pathologic changes by light microscopy.+ = animals survived without observable distress; assay type: tissue-based; settings: rat
In short: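 In corticosteroid-immunosuppressed rats given 14 daily iv doses for PCP, liver, spleen and kidneys were examined for pathology by light microscopy, and health was recorded daily. Toxicity was graded at 10 mg/kg or the highest dose tested on a scale from 0 (no local, clinical or histologic toxicity) to 4+ (≥50% of animals died).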

Rattus norvegicus [6] = species: Rattus norvegicus; test: Ability to reduce the severity of PCP in histologic score (represents >50% lung involved with many intense areas of focal infection); assay type: functional; in short: as §2
Rattus norvegicus [7] = test: as §1; assay type: functional; in short: as §2
Rattus norvegicus [8] = species: Rattus norvegicus; test: Ability to reduce the severity of PCP in histologic score (represents scattered cysts,25-50% lung involved with small intense areas of infection); assay type: functional; in short: as §2
Rattus norvegicus [9] = test: Ability to reduce the severity of PCP in immunosuppressed rats after (iv)administration; not tested in animals, Insoluble; assay type: functional, organism-based
Serine protease 1 [10] = biological target: T1, Serine protease 1; test: Inhibition of trypsin by amidase assay
Rattus norvegicus [11] = test: Ability to reduce the severity of PCP in immunosuppressed rats after(iv) administration of 10 mg/kg/day; assay type: functional; settings: in the assay text read “1.25 mg/kg/day” for “10 mg/kg/day”; in short: as §2
[12] = Cytotoxicity in […], spleen and kidneys for pathologic changes by light microscopy.++ = most animals survived, with severe distress and marked local toxicity and some systemic toxicity and histopathologic abnormalities; assay type: tissue-based; settings: rat
In short: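 Male Sprague-Dawley rats (150–200 g), corticosteroid-immunosuppressed to induce PCP; from week 6, single daily iv injection for 14 days, usually 10 mg/kg in 0.4 mL saline (lower if insoluble or toxic); killed end of week 8. Liver, spleen, kidneys examined by light microscopy; daily health observation; toxicity graded 0 to 4+ at 10 mg/kg or highest dose tested.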

Row | Compound | ΔTm (Calf thymus DNA) [°C] | Ki (Serine protease 1 [1]) [µM] | No. of animals (Pneumocystis carinii [2]) | No. of animals (Pneumocystis carinii [3]) | Toxicity [5] | other results
1 | COc1cc(C(=N)N)ccc1OCCCCCOc1ccc(C(=N)N)cc1OC.Cl.Cl | 12 | 1.3 | 2 | 4 |  | 
2 | Cl.N=C(N)c1ccc(NCCCCCNc2ccc(C(=N)N)cc2[N+](=O)[O-])c([N+](=O)[O-])c1 | 12.7 | 8 |  | 3 |  | No. of animals (Pneumocystis carinii [4]): 2 and 1
3 | Cl.N=C(N)c1ccc(NCCCCNc2ccc(C(=N)N)cc2)cc1 | 10.3 | 1.6 |  | 1 |  | 
4 | Cl.N=C(N)c1ccc(NCCCCCNc2ccc(C(=N)N)cc2N)c(N)c1 | 11 | 4.8 | 3 | 2 | animals survived without observable distress | 
5 | Cl.Cl.N=C(N)c1cccc(OCCCCOc2cccc(C(=N)N)c2)c1 | 8.1 | 1.8 | 2 | 1 |  | 
6 | Cl.N=C(N)c1ccc(NCCNc2ccc(C(=N)N)cc2N)c(N)c1 | 9.1 | 12.7 | 0 | 0 | animals survived without observable distress | 
7 | Cl.Cl.N=C(N)c1cccc(OCCCCCOc2cccc(C(=N)N)c2)c1 | 6.8 | 3.8 | 4 | 3 | animals survived without observable distress | 
8 | Cl.Cl.N=C(N)c1cccc(OCCCOc2cccc(C(=N)N)c2)c1 | 7.6 | 1.1 | 2 | 1 |  | 
9 | Cl.Cl.N=C(N)c1ccc(OCCCCCOc2ccc(C(=N)N)cc2[N+](=O)[O-])c([N+](=O)[O-])c1 | 9.7 | 1 | 0 | 2 |  | 
10 | Cl.N=C(N)c1ccc(OCCCCOc2ccc(C(=N)N)cc2N)c(N)c1 | 9.6 | 9.1 | 2 | 5 |  | No. of animals (Rattus norvegicus [6]): 0; No. of animals (Rattus norvegicus [7]): 1; No. of animals (Rattus norvegicus [8]): 0
11 | Cl.Cl.N=C(N)c1ccc(OCCCOc2ccc(C(=N)N)cc2)cc1 | 14.7 | 3.3 | 3 | 4 | animals survived without observable distress | 
12 | Cl.N=C(N)c1ccc(NCCCCNc2ccc(C(=N)N)cc2N)c(N)c1 | 10.5 | 11.1 | 0 | 4 | animals survived without observable distress | 
13 | N=C(N)c1ccc(OCCOc2ccc(C(=N)N)cc2)cc1 | 5.4 | 7.3 |  |  |  | 
14 | Cl.Cl.N=C(N)c1ccc(OCCCCOc2ccc(C(=N)N)cc2Cl)c(Cl)c1 | 8.9 |  |  | 1 |  | No. of animals (Rattus norvegicus [7]; in the assay text read “1.25 mg/kg/day” for “10 mg/kg/day”): 0; No. of animals (Pneumocystis carinii [4]): 2 and 3
15 | Cl.N=C(N)c1ccc(NCCCCCNc2ccc(C(=N)N)cc2)cc1 | 11.3 | 1.4 |  | 2 |  | 
16 | N=C(N)c1ccc(OCCCCCOc2ccc(C(=N)N)cc2Br)c(Br)c1 |  |  |  |  |  | No. of animals (Rattus norvegicus [9]): Insoluble
17 | COc1cc(C(=N)N)ccc1OCCCCOc1ccc(C(=N)N)cc1OC.Cl.Cl | 10.2 |  | 3 | 4 |  | 

Row | Compound | ΔTm (Calf thymus DNA) [°C] | Ki (Serine protease 1 [1]) [µM] | No. of animals (Pneumocystis carinii [2]) | No. of animals (Pneumocystis carinii [3]) | Toxicity [5] | other results
18 | Cl.N=C(N)c1ccc(OCCOc2ccc(C(=N)N)cc2N)c(N)c1 | 8.8 |  |  | 4 |  | Ki (Serine protease 1 [10]): 5 µM; No. of animals (Rattus norvegicus [6]): 0; No. of animals (Rattus norvegicus [8]): 0
19 | Cl.Cl.N=C(N)c1ccc(OCCCCCOc2ccc(C(=N)N)cc2Cl)c(Cl)c1 | 10.5 |  | 0 | 0 |  | 
20 | Cl.N=C(N)c1ccc(NCCCCCCNc2ccc(C(=N)N)cc2N)c(N)c1 | 8.3 | 5.3 | 3 | 1 | animals survived without observable distress | 
21 | Cl.N=C(N)c1ccc(OCCCCCCOc2ccc(C(=N)N)cc2[N+](=O)[O-])c([N+](=O)[O-])c1 |  |  |  |  |  | No. of animals (Rattus norvegicus [11]): 1
22 | Cl.Cl.N=C(N)c1cccc(OCCCCCCOc2cccc(C(=N)N)c2)c1 | 7.3 | 4 | 1 | 4 | animals survived without observable distress | 
23 | COc1cc(C(=N)N)ccc1OCCCOc1ccc(C(=N)N)cc1OC.Cl.Cl | 16.3 | 1.3 | 7 | 1 |  | No. of animals (Pneumocystis carinii [4]): 0
24 | Cl.Cl.N=C(N)c1ccc(OCCCOc2ccc(C(=N)N)cc2N)c(N)c1 | 13.6 | 5.8 | 2 | 4 |  | No. of animals (Rattus norvegicus [6]): 0; No. of animals (Rattus norvegicus [7]): 1; No. of animals (Rattus norvegicus [8]): 0
25 | Cl.N=C(N)c1ccc(NCCCNc2ccc(C(=N)N)cc2N)c(N)c1 | 11 | 10.3 | 1 | 4 | animals survived without observable distress | 
26 | Cl.N=C(N)c1ccc(NCCCNc2ccc(C(=N)N)cc2)cc1 | 11.6 | 1.1 | 5 and 2 | 1 | animals survived without observable distress | No. of animals (Rattus norvegicus [6]): 0; No. of animals (Rattus norvegicus [8]): 0
27 | Cl.N=C(N)c1ccc(NCCCNc2ccc(C(=N)N)cc2[N+](=O)[O-])c([N+](=O)[O-])c1 | 12.8 | 4.3 |  | 0 |  | Toxicity [12]: most animals survived, with severe distress and marked local toxicity and some systemic toxicity and histopathologic abnormalities; No. of animals (Rattus norvegicus [7]): 0
28 | Cl.N=C(N)c1ccc(OCCCCCCOc2ccc(C(=N)N)cc2N)c(N)c1 | 9.5 | 293 |  | 1 |  | No. of animals (Rattus norvegicus [6]): 0; No. of animals (Rattus norvegicus [8]): 3
29 | Cl.N=C(N)c1ccc(OCCCCCOc2ccc(C(=N)N)cc2)cc1 [PENTAMIDINE HYDROCHLORIDE] | 10.7 | 2.3 | 21 | 28 |  | 
30 | Cl.Cl.N=C(N)c1ccc(OCCCCCCOc2ccc(C(=N)N)cc2)cc1 | 9.1 | 2.7 | 3 | 3 |  | 
31 | Cl.Cl.N=C(N)c1ccc(OCCCCOc2ccc(C(=N)N)cc2[N+](=O)[O-])c([N+](=O)[O-])c1 | 8.5 | 5.4 | 0 | 0 |  | 
32 | Cl.Cl.N=C(N)c1ccc(OCCCCOc2ccc(C(=N)N)cc2)cc1 | 8.3 | 1.5 | 8 | 0 | Non-toxic | No. of animals (Pneumocystis carinii [4]): 0
33 | Cl.c1cc(C2=NCCN2)ccc1OCCCCCOc1ccc(C2=NCCN2)cc1 | 10.5 | > 2000 |  | 3 |  | No. of animals (Rattus norvegicus [6]): 0; No. of animals (Rattus norvegicus [8]): 0
34 | Cl.N=C(N)c1ccc(OCCCCCOc2ccc(C(=N)N)cc2N)c(N)c1 | 10.8 | 1.8 |  | 5 | animals survived without observable distress | No. of animals (Rattus norvegicus [6]): 0; No. of animals (Rattus norvegicus [8]): 1
